# rRNA inh HTS = reduced GFP signal of wild-type E. coli, primary screen, bacterial rRNA inhibitor project, GFP/RFP fluorescence, OD600, single point; E. coli WT GFP vs humanized-ribosome RFP mutants, 24 h; active compounds read low; DMSO median 0, no signal -100; GFP signal change (wild-type ribosome), % (no concentration beside the values); 1.6% of 350,000 active; AID 720706, 2013;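 active = significant combined selectivity score with lowered wild-type GFP, culture density cut under 30%, mutant RFP and density less affected; inactive = any of these conditions unmet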
# SUMO Mot1 rescue = yeast Mot1-301 growth rescue at high temperature, primary screen, SUMOylation pathway inhibitor project, S. cerevisiae, ATP luminescence, 38.5C; S. cerevisiae Mot1-301 growth rescue; percent above DMSO median, 100 means doubled; growth rescue, % at 18.8 µM; 1% of 320,000 active; AID 2716, 2010;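 active = every valid replicate shows activation above 250% relative to neutral control wells; inactive = the rest, any valid replicate at or below 250%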;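 note: OY570 slx delta 5 strain wells were the positive control but not used for scaling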
# Cneo AK release = Cryptococcus neoformans cell lysis inducers, primary screen, AK release luminescence, single concentration; C. neoformans lysis, adenylate kinase release luminescence, 4 h; normalised: neutral wells 0, clomiphene wells 100; lysis activity, % at 15 µM; 0.2% of 360,000 active; AID 651654, 2012;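 active = mean lysis activity across replicates of at least 80%, whatever share of replicates individually reach that level; inactive = mean lysis activity below 80%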
#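 Assay system: Cryptococcus neoformans yeast cells / Dosing: single-point compound dose / Timing: 4 h at 37 °C static, read 1 h later / Measured by: luminescence of released adenylate kinase using an AK detection reagent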
# Yeast superoxide = reduction of superoxide in aged yeast, primary screen, HTS; S. cerevisiae aged cells, superoxide DHE fluorescence; active compounds read low; superoxide response (% of plate mean), % at 10 µM; 0.18% of 330,000 active; AID 2690, 2010;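 active = superoxide response under a set limit, about three screen SD below normal, cut at about 65% in these data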;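 note: yeast aged for seven days with compound at 30 °C before DHE staining; 100% = average MFI of all compound-treated wells on the plate with controls excluded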
# PglD DTNB = C. jejuni PglD acetyltransferase inhibitors, primary screen, biochemical, DTNB colorimetric, single point; purified PglD enzyme, DTNB colorimetric CoA detection; inhibition, % at 12.5 µM; 0.098% of 360,000 active; in the data active = inhibition above about 16%, passing the limit was not always enough
# Active calls of the source: *; nt = no result given; ! = not confirmed by another sample. In the library only some 2.2% were active in any assay of this set; here they are far more common.
SMILES,rRNA inh HTS,SUMO Mot1 rescue,Cneo AK release,Yeast superoxide,PglD DTNB
CO[C@H](CN(C)Cc1nccs1)[C@H](C)CN([C@@H](C)CO)S(=O)(=O)c1ccc(F)cc1,0.2,nt,2.7,nt,1.0
Cc1ccc(/C=N/NC(=O)c2cccc(S(=O)(=O)Nc3cccc(Cl)c3)c2)o1,-20.6*,-5.9,nt,110.7,nt
Fc1cccc(CCN2C(=S)NC[C@@H]2CC2CCCCC2)c1,-23.0*,14.3,9.7,112.2,-2.3
CC(C)(C)OC(=O)NCC1CCC(C(=O)NC[C@H](CC(=O)O)c2ccc(Cl)cc2)CC1 (stereo not given in full),9.7,336.5*,-0.5,98.1,-7.5
C[C@H](CO)N1C[C@H](C)[C@@H](CN(C)C(=O)c2ccncc2)Oc2ncc(C#CC3CCCC3)cc2C1=O,2.0,nt,nt,nt,nt
CCN(Cc1ccccc1)C(c1ccccn1)c1nnnn1C1CCCCC1 (stereo not given),nt,nt,4.5,92.8,2.6
ClC1(Cl)CC1CSc1nc2ccccc2[nH]1 (stereo not given),-27.5*,8.8,nt,83.8,nt
O=C(N[C@@H]1CC[C@@H](CCNC(=O)C2CCOCC2)O[C@H]1CO)c1ccncc1,3.1,nt,1.1,nt,2.3
C[C@H]1CN([C@@H](C)CO)C(=O)Cc2cc(NC(=O)C3CC3)ccc2O[C@@H]1CN(C)C(=O)Nc1cccc2ccccc12,4.3,nt,111.4*,nt,-1.0
CCn1c(-c2cc(-c3cccc(OC)c3)nc3ccccc23)n[nH]c1=S,-43.9*,-8.2,14.5,100.6,4.7
Cc1cc(C)c2sc(N(CCN(C)C)C(=O)c3c(F)cccc3F)nc2c1,-37.4*,-27.9,1.3,106.1,-1.0
O=C(N/N=C/c1cn(Cc2cccc(F)c2)c2ccccc12)c1cc(O)cc(O)c1,-24.2*,-7.3,-2.9,108.7,4.7
COc1ccc(Cc2c(-c3cccc(Br)c3)nc3ccc(Cl)cn23)c(C)c1,-4.9,nt,-1.2,nt,0.9
CCC(=O)N1c2ccc(S(=O)(=O)N3CCN(CC)CC3)cc2CC1C (stereo not given),12.9,4.7,0.6,94.6,-11.6
CO[C@H]1CN(C)C(=O)c2cc(NC(=O)Nc3cccc(Cl)c3)ccc2OC[C@@H](C)NC[C@H]1C,-4.9,nt,2.1,nt,1.2
Nc1ccc2nc(SCc3cccc(F)c3)sc2c1,-31.2*,241.5,-2.0,92.1,-6.0
Cc1ccc2c(Cl)c(C(=O)N/N=C/c3cccn3C)sc2c1,-21.6*,14.0,9.0,84.7,-1.7
CCCc1cn(CC[C@H]2CC[C@H](NC(=O)C3CCOCC3)[C@H](CO)O2)nn1,-0.7,nt,9.8,nt,-3.2
C[C@@H]1CN([C@@H](C)CO)C(=O)c2c(c3ccccc3n2C)-c2ccccc2CO[C@H]1CN(C)Cc1ccccc1,-37.7,nt,nt,nt,nt
Cc1ccc(S(=O)(=O)N2CC(O)CC2C(=O)NCc2ccc3c(c2)OCO3)cc1 (stereo not given),7.6,-1.3,2.2,107.7,nt
CC(C)(C)N(Cc1ccccc1)C(=O)CN1C(=O)c2ccccc2S1(=O)=O,-23.7*,71.7,-0.3,101.8,-0.6
COc1ccccc1-c1cnc2c(c1)C(=O)N([C@H](C)CO)C[C@@H](C)[C@H](CN(C)Cc1cncnc1)O2,1.2,nt,82.0*,nt,-0.3
O=C(CCCN1CCC(O)(c2ccc(Cl)cc2)CC1)c1ccc(F)cc1,nt,588.2*!,-1.8,103.0,1.7
C=CCOc1ccc(CN(C)CC(=O)Nc2ccccc2[N+](=O)[O-])cc1,-24.5*,0.8,6.1,90.3,nt
CN(C)C(=O)c1cccc(-c2ccc([C@@H]3[C@H]4CN(CC5CCOCC5)CCCCN4[C@H]3CO)cc2)c1,2.2,nt,5.3,nt,-3.3
SMILES,rRNA inh HTS,SUMO Mot1 rescue,Cneo AK release,Yeast superoxide,PglD DTNB
C/C=C/c1ccc2c(c1)O[C@@H](CN(C)CC1CCOCC1)[C@H](C)CN([C@H](C)CO)S2(=O)=O,-2.2,nt,nt,nt,-0.1
Oc1ccc(-c2csc(-c3ccccc3)n2)cc1O,-33.6*,39.5,4.5,122.2,0.8
O=C(c1cc(Br)ccc1Cl)N1CCN(c2ccccn2)CC1,4.4,85.7,135.4*,93.1,4.3
O=C(Nc1cccc(F)c1)N1C[C@H]2[C@@H](c3ccccc31)[C@@H](CO)N2C(=O)c1ccccn1,-2.5,nt,-1.1,nt,-0.5
Cc1ccc(-c2csc3nc(C(C)C)oc(=O)c23)c(C)c1,-23.8*,5.8,0.1,104.3,-0.1
C[C@@H]1CN([C@H](C)CO)C(=O)c2cc(NC(=O)Nc3ccccc3)ccc2O[C@@H]1CN(C)S(=O)(=O)c1ccc(F)cc1,-1.0,nt,-3.6,nt,5.3
CC(=O)c1cnc2c(-c3ccc(Cl)cc3)cnn2c1C,nt,11.1,-4.8,104.7,-3.5
Cc1oc(-c2ccc(Cl)cc2)nc1CN1CCCC(C(=O)NCc2cccnc2)C1 (stereo not given),nt,7.5,7.0,112.3,-5.7
CCOc1ccc(CNc2ccc(CNc3ncn[nH]3)cc2)cc1,-2.0,342.1*,0.7,106.9,-3.2
O=C(COC(=O)c1ccc([N+](=O)[O-])s1)NCCc1ccccc1,-10.1,19.3,-0.5,103.1,4.3
Cn1c(C(=O)O)c(CC(=O)Nc2ccccc2F)c2ccccc21,nt,-1.4,6.5,88.2,-4.6
CCC(CO)N=CC1=C(O)CC(C)(C)CC1=O (stereo not given),nt,0.5,4.1,88.8,1.0
COc1cc(OC)c(N(C)S(=O)(=O)c2cccc(C(=O)Nc3nc(C)cs3)c2)cc1Cl,-23.8,nt,-0.3,88.5,-1.1
COC(=O)c1c(C)nc2ccccc2c1-c1ccccc1,nt,7.6,1.9,111.2,3.5
Cc1nc(-c2ccccn2)nc(SCC(=O)c2ccccc2)c1Cl,-22.6*,-10.5,6.9,83.1,-3.7
CC(C)NC(=O)Nc1n[nH]c(Nc2ccc(Cl)cc2)n1,-18.4*,0.1,-0.5,86.5,1.0
CC(Cc1ccccc1)NC(=S)CN1CCCC1=S (stereo not given),-21.0*,13.5,nt,76.8,nt
CC(=O)Nc1cc(-c2ccccc2F)cn2c(-c3ccccc3)cnc12,-12.3,nt,1.5,nt,-1.1
C[C@@H]1CN([C@@H](C)CO)C(=O)c2cc(N(C)C)ccc2O[C@@H]1CN(C)C(=O)Nc1ccc(C(F)(F)F)cc1,-23.8,nt,116.8*,nt,-6.3
CC(=O)C(=Cc1ccc(Cl)cc1)C(=O)c1ccccc1,-35.0*,nt,nt,nt,nt
Cc1cc(C)[n+]2[nH]c(N)c(N=Nc3ccccc3)c2n1,-28.4*,14.3,nt,116.5,nt
CO[C@@H]1CN(C)C(=O)c2ccc(NC(C)=O)cc2OC[C@@H](C)N(C(=O)c2ccccc2F)C[C@@H]1C,0.9,nt,-10.8,nt,0.3
O=C(N/N=C/c1cccc(Oc2ccccc2)c1)c1ccccc1Br,-27.9*,5.8,-0.2,86.7,2.9
